In general, IC50 refers to the concentration that gives 50% inhibition.

In the assay the target is human DDR1 (Homo sapiens, UniProt Q08345). In words: Off-chip Mobility Shift Assay. The format is biochemical. Put shortly: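 Carried out by a contract kinase profiling service, with details in the Supporting Information. IC50 (50 % inhibition) was read from semi-logarithmic dose-response plots of the test compound. Each value is the mean of duplicate samples.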
human DDR1, sequence (Q08345 19-913): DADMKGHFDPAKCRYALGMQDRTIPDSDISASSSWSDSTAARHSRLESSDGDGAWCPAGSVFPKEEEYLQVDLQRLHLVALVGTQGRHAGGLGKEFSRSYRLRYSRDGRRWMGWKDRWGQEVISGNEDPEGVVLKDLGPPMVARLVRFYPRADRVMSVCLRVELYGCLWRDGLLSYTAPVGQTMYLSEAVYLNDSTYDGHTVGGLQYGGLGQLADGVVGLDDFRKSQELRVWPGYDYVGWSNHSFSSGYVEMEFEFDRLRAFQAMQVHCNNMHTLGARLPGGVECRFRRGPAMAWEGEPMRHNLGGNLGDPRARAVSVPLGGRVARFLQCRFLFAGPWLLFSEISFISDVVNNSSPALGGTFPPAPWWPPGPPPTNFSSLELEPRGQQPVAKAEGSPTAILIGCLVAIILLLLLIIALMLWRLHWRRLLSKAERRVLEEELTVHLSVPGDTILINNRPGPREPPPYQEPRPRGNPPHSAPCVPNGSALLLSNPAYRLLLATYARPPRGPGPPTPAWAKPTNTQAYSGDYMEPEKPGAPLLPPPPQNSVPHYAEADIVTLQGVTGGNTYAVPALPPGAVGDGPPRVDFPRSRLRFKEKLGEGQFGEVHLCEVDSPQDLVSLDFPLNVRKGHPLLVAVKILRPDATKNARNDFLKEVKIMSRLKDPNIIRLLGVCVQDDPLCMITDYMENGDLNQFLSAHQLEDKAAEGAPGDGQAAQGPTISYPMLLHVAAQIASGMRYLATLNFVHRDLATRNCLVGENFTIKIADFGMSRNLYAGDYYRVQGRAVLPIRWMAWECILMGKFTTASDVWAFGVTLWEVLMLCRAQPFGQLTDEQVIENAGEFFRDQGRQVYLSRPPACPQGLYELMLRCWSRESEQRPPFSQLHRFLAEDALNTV

Turning to `O=C(Nc1ccc(Cl)c(COc2cccnc2)c1)c1cccc(C(F)(F)F)c1` [Compound 3, N‐(4‐chloro‐3‐((pyridin‐3‐yloxy)methyl)phenyl)‐3‐(trifluoromethyl)benzamide], the IC50 came out at 92.5 nM.

The record behind these values is article PMC8048584 (Chemmedchem, 2021).
